Measurements: ChEMBL document CHEMBL4251721, “Imidazole Alkaloids and Their Zinc Complexes from the Calcareous Marine Sponge Leucetta chagosensis” (J Nat Prod, 2018)
pIC50: −log10 of the molar value. Calls of active or inactive are those of the source. The rule behind the calls is not given here.

Assays:
[1] = tested on: A549; assay: Cytotoxicity against human A549 cells assessed as reduction in cell viability after 72 hrs by CCK-8 assay; assay type: functional, cell-based; conditions: A549, 72 h
[2] = tested on: PC-9; assay: Cytotoxicity against human PC9 cells assessed as reduction in cell viability after 72 hrs by CCK-8 assay; assay type: functional, cell-based; conditions: PC-9, 72 h
[3] = tested on: THP-1; assay: Antiinflammatory activity in human THP1 cells assessed as inhibition of LPS-stimulated MCP-1 level in serum at 10 uM preincubated for 2 hrs followed by LPS addition measured after 22 hrs by flow cytometry; assay type: functional, cell-based
[4] = tested on: THP-1; assay: Antiinflammatory activity in human THP1 cells assessed as inhibition of LPS-stimulated TNFalpha production by measuring TNF-alpha level in serum at 10 uM preincubated for 2 hrs followed by LPS addition measured after 22 hrs by flow cytometry (reference value: 9900 +/- 300 pg/ml); assay type: functional
[5] = tested on: THP-1; assay: Antiinflammatory activity in human THP1 cells assessed as inhibition of LPS-stimulated IL-10 level in serum at 10 uM preincubated for 2 hrs followed by LPS addition measured after 22 hrs by flow cytometry; assay type: functional, cell-based
[6] = tested on: MCF7; assay: Cytotoxicity against human MCF7 cells assessed as reduction in cell viability after 72 hrs by CCK-8 assay; assay type: functional, cell-based; conditions: MCF7, 72 h
How it was run: (§1)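 Cells were kept at 37 °C in DMEM with 10% nondialyzed FBS and 2 mM L-glutamine. The Oct4-GFP line is MCF-7 made stem-like by lentiviral Oct4-GFP overexpression. Cells were seeded at 3000/well and grown 24 h, then exposed to six concentrations of compound (DMSO solutions) for 72 h.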

[7] = tested on: THP-1; assay: Antiinflammatory activity in human THP1 cells assessed as inhibition of LPS-stimulated IL-6 production by measuring IL-6 level in serum at 10 uM preincubated for 2 hrs followed by LPS addition measured after 22 hrs by flow cytometry (reference value: 6100 +/- 200 pg/ml); assay type: functional
[8] = tested on: THP-1; assay: Antiinflammatory activity in human THP1 cells assessed as inhibition of LPS-stimulated IL-12p70 level in serum at 10 uM preincubated for 2 hrs followed by LPS addition measured after 22 hrs by flow cytometry; assay type: functional, cell-based
[9] = tested on: MCF7; assay: Induction of apoptosis in human MCF7 cells assessed as late apoptotic cells at 10 uM after 24 hrs by Annexin V-FITC/propidium iodide staining based flow cytometry (reference value: 0.309%); assay type: functional
[10] = tested on: MCF7; assay: Induction of apoptosis in human MCF7 cells assessed as early apoptotic cells at 5 uM after 24 hrs by Annexin V-FITC/propidium iodide staining based flow cytometry (reference value: 0.866%); assay type: functional
[11] = tested on: MCF7; assay: Induction of apoptosis in human MCF7 cells assessed as viable cells at 10 uM after 24 hrs by Annexin V-FITC/propidium iodide staining based flow cytometry (reference value: 96.6%); assay type: functional; conditions: MCF7, 24 h, read-out: Activity
[12] = tested on: MCF7; assay: Induction of apoptosis in human MCF7 cells assessed as late apoptotic cells after 24 hrs by Annexin V-FITC/propidium iodide staining based flow cytometry; assay type: functional, cell-based
[13] = tested on: MCF7; assay: Induction of apoptosis in human MCF7 cells assessed as viable cells at 5 uM after 24 hrs by Annexin V-FITC/propidium iodide staining based flow cytometry (reference value: 96.6%); assay type: functional; conditions: MCF7, 24 h, read-out: Activity
[14] = tested on: MCF7; assay: Induction of apoptosis in human MCF7 cells assessed as early apoptotic cells after 24 hrs by Annexin V-FITC/propidium iodide staining based flow cytometry; assay type: functional, cell-based
[15] = tested on: MCF7; assay: Cytotoxicity against human MCF7 cells expressing Oct4-GFP assessed as reduction in cell viability after 72 hrs by CCK-8 assay; assay type: functional, cell-based; conditions: MCF7, 72 h
How it was run: as §1, with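 “h. CCK-8 was added for 2 h at 37 °C and A450 read to give IC50.” for “h.”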

[16] = tested on: MCF7; assay: Induction of apoptosis in human MCF7 cells assessed as necrotic cells at 10 uM after 24 hrs by Annexin V-FITC/propidium iodide staining based flow cytometry (reference value: 2.19%); assay type: functional
[17] = tested on: MCF7; assay: Induction of apoptosis in human MCF7 cells assessed as early apoptotic cells at 10 uM after 24 hrs by Annexin V-FITC/propidium iodide staining based flow cytometry (reference value: 0.866%); assay type: functional
[18] = tested on: MCF7; assay: Induction of apoptosis in human MCF7 cells assessed as late apoptotic cells at 5 uM after 24 hrs by Annexin V-FITC/propidium iodide staining based flow cytometry (reference value: 0.309%); assay type: functional
[19] = tested on: MCF7; assay: Induction of apoptosis in human MCF7 cells assessed as necrotic cells at 5 uM after 24 hrs by Annexin V-FITC/propidium iodide staining based flow cytometry (reference value: 2.19%); assay type: functional

| SMILES | pIC50 [1] | pIC50 [2] | inhibition [3] | Activity [4] | inhibition [5] | pIC50 [6] | Activity [7] | inhibition [8] | other results |
| --- | --- | --- | --- | --- | --- | --- | --- | --- | --- |
| CC(=O)O[C@H]1C(=O)[C@@]2(C)[C@H]([C@H](OC(=O)c3ccccc3)[C@]3(O)C[C@H](OC(=O)[C@H](O)[C@@H](NC(=O)c4ccccc4)c4ccccc4)C(C)=C1C3(C)C)[C@]1(OC(C)=O)CO[C@@H]1C[C@@H]2O [PACLITAXEL] | 8.49 | 8.57 |  |  |  |  |  |  |  |
| CNC1=N/C(=N/c2nc(Cc3ccc4c(c3)OCO4)cn2C)C(=O)O1 | < 4.70 | < 4.70 | inactive | 9900 pg/mL | inactive | < 4.70 | 7600 pg/mL | inactive |  |
| Nc1cccc2c1C(=O)N(C1CCC(=O)NC1=O)C2=O (configuration not stated) [POMALIDOMIDE] |  |  |  | 7500 pg/mL |  |  |  |  |  |
| COc1ccc(C2=C3C(=NC(=N)N3C)C(=O)c3c(OC)ccc(OC)c32)cc1 | < 4.70 | < 4.70 | inactive | 9700 pg/mL | inactive | < 4.70 | 5400 pg/mL | inactive |  |
| COc1ccc(Cc2nc(/N=C3\NC(=O)N(C)C3=O)n(C)c2Cc2ccc(OC)c(OC)c2O)cc1 [PYRONAAMIDINE] | 5.11 | 5.25 |  |  |  | 5.28 |  |  | Activity [9]: 30.1%; Activity [10]: 10.2%; viability at 10 µM [11]: 34.8%; Activity [12]: Dose-dependent effect; viability at 5 µM [13]: 82%; Activity [14]: Dose-dependent effect; pIC50 [15]: 5.00; Activity [16]: 2.55%; Activity [17]: 32.3%; Activity [18]: 6.25%; Activity [19]: 1.54% |
| CN/C(N)=N\C(=O)Nc1nc(Cc2ccc3c(c2)OCO3)cn1C | < 4.70 | < 4.70 | inactive | 7800 pg/mL | inactive | < 4.70 | 5000 pg/mL | inactive |  |
| CC(C)=CCC/C(C)=C/Cc1cc(-c2coc3cc(O)ccc3c2=O)ccc1O |  |  |  |  |  |  | 2700 pg/mL |  |  |
